The list is not random: actives were taken first. Their share in the collection is about 1.5%.
HCV NS3 hel inh: inhibitors of Hepatitis C virus NS3 helicase | NS3 helicase DNA unwinding, Cy5 molecular beacon fluorescence | inhibition, % at 10.9 µM | hit rate 0.56% among 290,000;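 active = inhibition above the mean of all tested compounds plus 3 SD, set per campaign, cut at about 35% in these data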;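 also: 0% = DMSO wells and 100% = thioflavine S control wells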
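Assay system – hepatitis C virus NS3 helicase domain fragment enzyme · Buffer or medium – MOPS pH 6.5, MgCl2, DTT, Tween20, BSA · Reagent – Cy5/quencher beacon DNA duplex and ATP to start · Compound – single 10.9 µM dose · Timing – 1 h at 25 °C · Technique – Cy5 beacon fluorescence read at start and 1 h · Measure – % inhibition of unwinding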
NSD2 HMT inh: inhibitors of human histone methyltransferase NSD2; AID 743445; hit rate 0.54% among 310,000; O96028; NSD2 peptide methylation, AlphaScreen, 120 min; inhibition, % at 12.5 µM
DNMT1 block: inhibitors of human DNMT1. DNMT1 molecular beacon, Hinp1I cleavage, fluorescence. inhibition (reported as % activation of signal), % at 10 µM. hit rate 0.83% among 360,000. AID 588458
CASP6 VEID inh: blocks human caspase-6 cleavage activity; purified caspase-6, Z-VEID-R110 cleavage fluorescence; inhibition, % at 12.5 µM; hit rate 0.53% among 350,000;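 active = mean inhibition across replicates at least about 35%, with every replicate also reaching that limit, limit read from the data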;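 also: 0% = median of neutral control wells and 100% = no fluorescence left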
DNMT1 inh conf: DNMT1 inhibition confirmation, single concentration | shares compounds with DNMT1 block | DNMT1 molecular beacon HinP1I cleavage, fluorescence | inhibition, % at 10 µM | hit rate 8% among 2,300 | AID 602385;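 active = average inhibition of at least 30% in the single-concentration confirmation test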
Beacon interf: beacon fluorescence artifact counter-screen. shares compounds with DNMT1 block. activation (fluorescence interference), % at 10 µM. DNMT1 molecular beacon spectral interference counterscreen, fluorescence 485/520. hit rate 1% among 2,300;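 active = activation of at least 30% at 10 µM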;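 also: DNMT1 catalytic domain with a HinP1I cleavage step and a FAM/dabcyl DNA beacon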
* hit, by the source's call; nt = no result given. Rule as the data show it, unless noted: active = inhibition above about 50%; inactive = the rest.

SMILES	HCV NS3 hel inh	NSD2 HMT inh	DNMT1 block	CASP6 VEID inh	DNMT1 inh conf	Beacon interf
O=[N+]([O-])c1ccc(/C=N/NC(=S)Nc2ccc(Cl)cc2Cl)s1	1	4	60*	1	5	-3
COc1cccc(NC(=S)NCCC(c2ccccc2)c2ccccc2)c1	-31	-1	56*	nt	9	9
Cc1nc(C(=O)Nc2ccccc2Cl)cc2c1[nH]c1ccccc12	-11	-1	50*	nt	1	0
COC(=O)C[C@@H]1CC[C@H]2[C@H](COc3ccc(NC(=O)c4cc(C)on4)cc3C(=O)N2C)O1	nt	nt	nt	-1	nt	nt
Cc1cc(=O)oc2c3c(cc(OCC(=O)N[C@@H](Cc4ccccc4)C(=O)O)c12)OC(C)(C)CC3	4	nt	0	0	nt	nt
COc1cc(-c2ccc3oc(-c4ccsc4)cc(=O)c3c2)cc(OC)c1OC	nt	nt	-9	-7	nt	nt
CNC(=O)C1=C[C@@H](c2ccc(OC)cc2)C[C@@H](OCCCCO)O1	nt	nt	nt	0	nt	nt
NC(=O)CC(NC(=O)Cc1ccc(Br)cc1)c1ccc(NCCc2ccc(Cl)cc2)c([N+](=O)[O-])c1 (stereo not drawn)	nt	nt	58*	nt	2	-2
S=c1[nH]nc2ccccn12	nt	nt	3	5	nt	nt
Cc1c(CCC(=O)O)c(=O)oc2cc3oc4c(c3cc12)CCCC4	-2	nt	91*	-2	1	3
COc1cc(/C=N/NC(=O)c2nnn(-c3nonc3N)c2C(C)C)ccc1OCc1ccccc1	-19	-1	-15	-2	nt	nt
CCOc1ccc(-n2c(SCC(=O)N3CCc4ccccc43)nnc2-c2c[nH]c3ccccc23)cc1	-7	nt	80*	-1	-1	-6
CC1=C(c2ccccc2)[N+](=O)C2(CCCC2)N1[O-]	-1	-4	-1	nt	nt	nt
COc1cccc(/C=N/Nc2ncnc3c2[nH]c2ccc(C)cc23)c1OC	-13	-1	60*	0	1	-3
COc1ccc(N=C2NC(=O)/C(=C/C=C/c3ccccc3)S2)cc1	-13	-4	16	2	nt	nt
CCOc1ccc(C(=O)Nc2ccc(N3CCCC3)cc2)cc1	-54	-3	80*	nt	7	0
C[C@@H]1CN([C@@H](C)CO)C(=O)Cc2cc(NC(=O)C3CC3)ccc2O[C@@H]1CN(C)Cc1ccc2c(c1)OCO2	nt	nt	nt	-2	nt	nt
CN(C)c1ccc(/C=C/c2ccc3ccccc3[n+]2C)cc1	-3	44	1	nt	nt	nt
COC(=O)C1=C(O)/C(=C\c2ccc(CNC(=O)C(=O)Nc3ccc(C)c(C)c3)o2)N=C1C	22	2	86*	nt	6	11
CCN(CC)c1ccc2cc(-c3nnc(-c4ccccc4)o3)c(=O)oc2c1	2	11	102*	nt	88*	134*
Cc1cc2cc(C(c3nnnn3Cc3ccco3)N3CCc4ccccc43)c(=O)[nH]c2cc1C (stereo not drawn)	27	3	-14	nt	nt	nt
O=C(Nc1ccc2oc(-c3ccccc3F)nc2c1)c1ccc([N+](=O)[O-])o1	2	2	108*	6	6	-5
O=C(CCNS(=O)(=O)c1ccc(Br)cc1)NCCc1ccccc1	1	nt	-1	2	nt	nt
O=C(Nc1ccc2oc(-c3ccccc3)nc2c1)c1cccnc1	-10	8	-1	nt	nt	nt
Cc1ccc(CN2C(=O)N/C(=C\c3ccc(-c4ccc(C(=O)O)cc4C)o3)C2=O)cc1	5	2	126*	28	10	-3
SMILES	HCV NS3 hel inh	NSD2 HMT inh	DNMT1 block	CASP6 VEID inh	DNMT1 inh conf	Beacon interf
O=C(NCc1ccccc1)C1=C[C@@H](c2ccc(Br)cc2)C[C@@H](OCCCCO)O1	4	nt	-8	0	nt	nt
O=C(O)C1CC(=O)N(c2ccc3c(c2)OCCO3)C1 (stereo not drawn)	6	nt	63*	nt	4	8
O=C(N/N=C/c1ccc(Br)s1)c1cccc([N+](=O)[O-])c1	-10	-2	71*	nt	1	0
COC(=O)c1ccccc1S(=O)(=O)NNC(=O)c1nn(C)c(=O)c2ccccc12	nt	6	53*	0	5	6
O=C(O)C[C@H]1C[C@@H]2c3cc(NC(=O)Nc4ccccc4F)ccc3O[C@@H]2[C@@H](CO)O1	nt	nt	nt	1	nt	nt
CCC1=NN2C(=N)/C(=C\c3ccc(OCCOc4ccccc4OC)cc3)C(=O)N=C2S1	19	-2	-4	5	nt	nt
NC(=O)CC(NC(=O)Cc1cccc2ccccc12)c1ccc(NCCOc2ccccc2)c([N+](=O)[O-])c1 (stereo not drawn)	nt	nt	51*	2	1	-2
COc1cc(OC)c(/C=N/n2c(C)nnc2C)c(OC)c1	14	1	2	nt	nt	nt
CN(C)CC(=O)Nc1ccc2c(c1)[C@H]1C[C@H](CC(=O)NC3CCCC3)O[C@H](CO)[C@H]1O2	nt	nt	nt	1	nt	nt
